Bioassay records from PubChem BioAssay.
Most compounds without a hit are left out; they make up all but 4.6% or so of the library.
NCF1 inh – blocks human p47phox regulatory protein of NADPH oxidases. p47phox/p22phox peptide binding, fluorescence polarization, 2 h. inhibition, % at 24.7 µM. 220,000 compounds, 0.53% hits;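 active = inhibition above about 30%, limit read from the data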;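 also: 0% = p47phox with labelled peptide and 100% = labelled peptide alone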
Biofilm kill mix – mixtures killing C. albicans biofilm. C. albicans biofilm persisters + clotrimazole, fluorescence viability; primary screen in compound mixtures of four per well. inhibition, % at 7.6 µM. 120,000 compounds, 0.02% hits. AID 1242;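 active = inhibition above 30.3% in the primary screen of four-compound pools, then above 30% when the compound was retested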;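 also: compounds exposed to preformed 24 h biofilms for 48 h; 0% = untreated biofilm control and 100% = clotrimazole plus chlorhexidine kill blank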
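System: C. albicans CAF4-2 wild-type biofilms; Medium: RPMI/MOPS medium, pH 7.0; Reagent: Clotrimazole, 50 µg/mL; Times: biofilm formation 24 h, compound exposure 48 h, 37 °C; Detection: 2-h Alamar Blue fluorescence, 535/590 nm excitation/emission; Evaluation: percent inhibition of biofilm viability.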
Arbovirus inh – antivirals against arbovirus infection. arbovirus infection cell-based antiviral screen. inhibition, % at 10 µM. 200,000 compounds, 0.37% hits. AID 1251; in the data active = inhibition above about 30%
WT yeast gro inh – growth inhibition of WT yeast, mitochondrial fusion screen; mitochondrial fusion phenotypic screen, WT strain; inhibition, % at 10 µM; 190,000 compounds, 2.1% hits; AID 1362; in the data active = inhibition above about 58%; tested in S. cerevisiae
RAM inhibit – yeast RAM network inhibition. S. cerevisiae dse1pr::URA3 reporter, 5-FOA growth OD615, 2 d; analog-sensitive cbk1-as2 kinase mutant strain. inhibition, % at 50 µM. 190,000 compounds, 1.8% hits;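 active = inhibition above a set limit, 3 SD over mean compound inhibition, cut at about 8.4% in these data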;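 also: 0% = DMSO-only wells with no growth and 100% = 10 µM 1-NA-PP1 full growth; inhibition rescues growth on 5-FOA so higher OD means more RAM inhibition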
Hck-Nef inh – human Hck-Nef kinase inhibition; inhibition, % at 20 µM; 220,000 compounds, 0.68% hits; Recombinant Hck-YEEI plus Nef, Z-Lyte FRET kinase assay; P08631;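 active = Hck-Nef kinase inhibition above about 50%, limit read from the data; inactive = inhibition below that limit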;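 also: 0% = DMSO with Hck plus Nef and 100% = Hck alone without Nef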
Target sequence (P08631 whole entry, looked up): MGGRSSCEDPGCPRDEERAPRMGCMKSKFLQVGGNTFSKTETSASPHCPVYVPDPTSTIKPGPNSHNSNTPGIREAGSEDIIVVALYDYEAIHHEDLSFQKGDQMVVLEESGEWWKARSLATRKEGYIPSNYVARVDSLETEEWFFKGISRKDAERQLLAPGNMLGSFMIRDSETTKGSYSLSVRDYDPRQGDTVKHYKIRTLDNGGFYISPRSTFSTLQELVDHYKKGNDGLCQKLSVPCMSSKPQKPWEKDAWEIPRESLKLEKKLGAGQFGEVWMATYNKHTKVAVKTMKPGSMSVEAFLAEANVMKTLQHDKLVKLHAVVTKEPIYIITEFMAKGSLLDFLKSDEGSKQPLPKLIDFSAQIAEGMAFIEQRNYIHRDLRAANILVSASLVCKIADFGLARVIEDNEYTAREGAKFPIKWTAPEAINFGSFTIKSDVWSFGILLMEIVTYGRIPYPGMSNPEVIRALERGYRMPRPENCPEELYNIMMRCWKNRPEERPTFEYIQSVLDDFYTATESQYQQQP
RAM efflux-def – RAM network inhibitors in efflux-deficient yeast; shares compounds with RAM inhibit; S. cerevisiae efflux-deficient reporter strain, 5-FOA growth OD615, 2 days; max inhibition, %; 1,200 tested, under 10 active; call rule not given here;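 also: plate controls were vehicle for no effect and reference inhibitor for full effect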
Numbers without * were called inactive; x = no result given.

SMILES	NCF1 inh	Biofilm kill mix	Arbovirus inh	WT yeast gro inh	RAM inhibit	Hck-Nef inh	RAM efflux-def
O=C(Nc1ccccc1Cl)N1CCN(c2ccc3nnc(-c4ccccc4)n3n2)CC1	-8.0	x	1.1	17.5	1.3	4.9	x
CCOC(=O)c1c(NC(=O)CSc2nncs2)sc(C)c1-c1ccccc1	-46.0	9.2	-6.8	19.8	13.0*	6.0	3.9
CCCN(CCC)c1nc2ccccc2nc1C(C#N)C(=O)OC(C)COC (centres undefined)	-7.6	x	-28.1	68.1*	12.7*	-1.1	1.8
CC(C)(C)NC(=O)NC(=O)COC(=O)CCC1CCCC1	-9.3	4.0	x	x	x	2.9	x
O=c1c2ccccc2c(-c2ccccc2)nn1Cc1ccc(Cl)cc1	-12.7	x	-7.0	50.5	14.2*	0.7	1.7
CCOC(=O)c1c(NC(=O)COC(=O)CCS(=O)(=O)c2ccc(C)cc2)sc(C)c1C	-11.5	12.1	1.9	-11.3	14.3*	2.5	2.6
O=S(=O)(Nc1ccc2oc(-c3ccccc3)nc2c1)c1ccccc1	x	x	-22.1	0.9	6.5	0.0	x
CC1CCCN(c2nc(NCc3ccco3)nc(N)c2[N+](=O)[O-])C1 (centres undefined)	-13.8	12.3	14.5	0.6	-0.3	5.3	x
COC(=O)[C@H](Cc1c[nH]c2ccccc12)NC(=O)Nc1ccccc1OC	-9.0	14.7	x	x	x	13.4	x
CCOC(=O)c1sc(-c2ccccc2)nc1C	-7.6	-11.6	1.0	7.7	-0.5	-9.0	x
COc1ccc(-c2csc(/C(C#N)=C\c3ccc(OC)c([N+](=O)[O-])c3)n2)cc1	-13.2	6.6	-5.9	1.9	3.9	-0.6	x
O=C(N/N=C/c1c(O)n(-c2ccccc2Cl)c(=O)c2ccccc12)C1COc2ccccc2O1 (centres undefined)	-143.7	10.0	-16.5	3.9	5.7	4.5	x
Cc1ccc(-c2cccc(C(=O)NCCc3ccccc3)n2)c2ccccc12	-8.9	6.0	5.8	28.8	13.8*	0.5	5.7
Cn1nc(C(F)(F)F)c(/C=N/OC(=O)c2ccccc2Cl)c1SCc1ccc(Cl)cc1	-7.6	x	-21.3	-3.6	16.4*	-0.8	2.6
Cc1ccc(C2(CCNCc3ccc(N(C)C)cc3)CCOC(C(C)C)C2)cc1 (centres undefined)	-7.5	24.2	-32.6	35.3	0.2	2.7	x
CCOc1cccc(-c2csc(C3COc4ccccc4O3)n2)c1 (centres undefined)	-1.8	3.2	4.4	3.2	15.0*	0.5	3.2
O=C(OCC#CCSc1nnc(-c2ccc(Br)cc2)o1)c1cccs1	-1.8	15.2	-2.2	19.8	16.1*	1.8	13.8
CC(=O)NC1(C(F)(F)F)C(=O)Nc2c1c(=O)[nH]c(=O)n2Cc1ccco1 (centres undefined)	-10.8	x	7.4	-10.9	1.1	7.7	x
CC(C)c1ccc(NC(=O)COC(=O)CCC(=O)c2cccs2)cc1	-6.8	9.9	-0.5	6.9	3.8	1.8	x
CCOC(=O)Cc1csc(NC(=O)/C=C\c2ccccc2Cl)n1	-7.8	8.1	7.2	25.8	8.0	21.5	x
COCCCNCCCOc1ccc(C(C)(C)c2ccccc2)cc1	-1.0	11.9	-23.8	44.7	-0.3	3.2	x
O=C(O)COc1ccc(/C=N/n2c(COc3ccccc3)nc3ccccc3c2=O)cc1	-7.5	18.6	-2.9	-5.1	12.6*	1.6	3.4
CCCCCCCc1nc2sc3c(c2c(=O)n1N)CC(C)(C)OC3	-6.2	11.9	x	x	x	9.0	x
Cc1ccc(NC(=O)C2CC(=O)N(Cc3ccco3)C2)cc1 (centres undefined)	-2.8	19.0	x	x	x	13.2	x
CC(C)=CCC/C(C)=C/Cc1c(O)ccc(C(=O)/C=C/c2ccc(O)cc2)c1O	-22.1	16.2	-40.5	94.8*	15.1*	-0.6	4.9
SMILES	NCF1 inh	Biofilm kill mix	Arbovirus inh	WT yeast gro inh	RAM inhibit	Hck-Nef inh	RAM efflux-def
COc1cc(S(=O)(=O)Nc2ccccc2)ccc1N=Cc1c(C)[nH]n(-c2ccc(C)cc2)c1=O	-15.1	2.4	-13.8	18.0	13.4*	1.2	1.2
CC(C)OCCCn1c(=NC(=O)c2cccs2)c(C#N)cc2c(=O)n3ccccc3nc21	-33.4	26.5	x	x	x	23.4	x
CCOC(=O)C1CN(S(=O)(=O)c2cccc(C(F)(F)F)c2)c2cc(CC(=O)OC)ccc2O1 (centres undefined)	-11.5	x	2.3	4.6	15.8*	2.2	1.6
COc1ccc(CSCC(=O)Nc2ccc(S(=O)(=O)N3CCCCCC3)cc2)cc1	-15.4	10.9	0.1	41.0	14.3*	-0.9	1.5
COc1ccc(-n2ccnc2SCC(=O)NCc2ccco2)c(OC)c1	-6.2	24.6	4.9	13.9	0.5	13.3	x
CSc1ccccc1NC(=O)COC(=O)c1ccccc1Cc1ccccc1	-9.1	9.4	3.9	29.4	1.8	6.4	x
CCCOc1cccc(C(=O)Nc2ccc(Br)cc2F)c1	-4.8	-1.9	-3.0	7.2	1.1	3.1	x
CCOc1ccc(-c2n[nH]c(C)c2-c2ccccc2OC)c(O)c1	-8.6	x	0.1	10.9	2.9	-1.0	x
N#Cc1c(SCc2ccccc2)nc(N2CCOCC2)c2c1CCCC2	11.7	x	-17.2	29.1	15.0*	-0.7	3.6
CCOc1nc(-c2ccccc2)ccc1-c1noc(COc2ccccc2)n1	-67.5	x	2.1	-0.1	17.2*	-10.9	4.7
COc1ccc(O[C@H]2C=C[C@@H](c3ccccc3)O[C@@H]2COC(=O)CC/C(C)=N/O[C@@H](C)c2cc(-c3c(C)cc(C)cc3C)no2)cc1	-6.2	-2.6	7.4	-11.2	20.8*	-5.6	4.3
CC(C)N1CCN(Cc2cnc(-c3ccccc3)s2)CC1CCO (centres undefined)	-7.2	16.3	x	x	x	2.5	x
Clc1ccc(-c2csc(Nc3ccccc3)[n+]2Cc2ccco2)c(Cl)c1	-15.8	8.2	-11.6	72.3*	14.0*	-5.3	2.5
Cc1noc(NS(=O)(=O)c2ccc(N/C=C\C(=O)c3ccc(Br)cc3)cc2)c1C	-33.4	20.1	21.9	2.6	12.0*	39.3	2.8
COc1ccc(C(=O)NCC(=O)OCc2ccc([N+](=O)[O-])cc2)cc1	-15.2	16.7	1.8	12.3	0.5	-7.4	x
Cc1ccccc1OCC(=O)OCC(=O)c1ccc(OCc2ccccc2)cc1	-6.7	17.8	-4.0	23.8	11.9*	0.8	4.5
COc1ccccc1/C=C/C(=O)OCC(=O)Nc1ccccc1Sc1ccccc1	-1.2	9.3	-0.2	20.4	15.5*	2.2	3.4
COc1cc(/C=N/OCC(=O)NC23CC4CC(CC(C4)C2)C3)ccc1OCc1ccccc1	-44.1	14.6	-25.6	49.7	11.7*	0.3	3.9
COc1cc(CNC(=O)c2cccc(COc3ccc(Cl)cc3)c2)cc(OC)c1	-5.1	9.1	11.1	-2.9	11.9*	-0.5	2.1
Cc1nc(-c2ccc(C(=O)NCCO)cc2)cs1	-2.4	13.1	4.2	7.1	-0.1	12.9	x
